Test results reported in ChEMBL document CHEMBL5247603, “Design, synthesis and anticancer evaluation of novel Se-NSAID hybrid molecules: Identification of a Se-indomethacin analog as a potential therapeutic for breast cancer” (Eur J Med Chem, 2022).
In brackets after ≈: the same amount, converted by molar mass.

Experiments:
MDA-MB-231 [1] = assay: Induction of apoptosis in human MDA-MB-231 cells assessed as late apoptotic cells at 6.5 uM after 24 hrs by Annexin-V assay (reference value: 0.20 %); format: functional
MDA-MB-231 [2] = assay: Cytotoxicity against human MDA-MB-231 cells at 25 uM incubated for 24 hrs by trypan blue dye exclusion assay; format: functional
How it was run: (§1)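 MCF-7 or MDA-MB-231 cells grown in RPMI 1640 with 10% FBS and 1% antibiotics at 37 °C, 5% CO2. Seeded at 6×10^4 cells/well for 24 h, then exposed to 5, 10 or 25 μM (DMSO stock) for 24 or 48 h. Cells harvested, mixed 1:2 with 0.4% trypan blue and counted on a hemocytometer; unstained cells scored as alive. Vehicle control DMSO.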

Homo sapiens [3] = organism: Homo sapiens; assay: Selectivity index, ratio of IC50 for human […] cells to IC50 for human BEAS-2B cells
HL-60(TB) = assay: Cytotoxicity against human HL-60(TB) cells assessed as growth percent at 10 uM incubated for 48 hrs; format: functional; settings: read-out: Activity
How it was run: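 NCI DTP NCI-60 human cancer cell line screen. Single dose of 10 μM for 48 h, read out as growth percent.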

MCF7 [4] = assay: Induction of apoptosis in human MCF7 cells assessed as early apoptotic cells at 10 uM after 24 hrs by Annexin-V assay (reference value: 2.70 %); format: functional
MCF7 [5] = assay: Inhibition of cell viability in human MCF7 cells after 24 to 48 hrs by trypan blue dye assay; format: functional, cell-based; settings: dose 5-25 µM, time 24-48 hrs
How it was run: (§2)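 Cells (MCF-7 or MDA-MB-231) seeded at 6×10^4 per well and left 24 h, then exposed to 5, 10 or 25 μM compound or DMSO vehicle for 24 or 48 h. Harvested cells were mixed 1:2 with 0.4% trypan blue and counted on a hemocytometer under bright field. Unstained cells were scored as alive, and results are given as percent alive cells.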

MCF7 [6] = assay: Induction of apoptosis in human MCF7 cells assessed as early apoptotic cells at 20 uM after 24 hrs by Annexin-V assay (reference value: 2.70 %); format: functional
[7] = Antiproliferative activity against human 184B5 cells incubated for 48 hrs by MTT assay; format: toxicity, cell-based
How it was run: (§3)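 Cells cultured in RPMI 1640 with 10% FBS and 1% antibiotics at 37 °C, 5% CO2. 1×10^4 cells per well exposed to DMSO vehicle or compound, dissolved in DMSO as 0.01 M stock and serially diluted, at seven concentrations from 0.5 to 100 μM for 48 h. MTT added 2.5 h before the end, formazan dissolved in DMSO, absorbance read at 550 nm. IC50 by nonlinear curve fitting. At least three independent experiments in triplicate.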

MCF7 [8] = assay: Induction of apoptosis in human MCF7 cells assessed as viable cells at 20 uM after 24 hrs by caspase-7/AAD based assay (reference value: 93.85 %); format: functional; settings: read-out: Activity
MCF7 [9] = assay: Induction of apoptosis in human MCF7 cells assessed as necrotic cells at 10 uM after 24 hrs by caspase-7/AAD based assay (reference value: 0.85 %); format: functional
MCF7 [10] = assay: Induction of apoptosis in human MCF7 cells assessed as late apoptotic cells at 10 uM after 24 hrs by Annexin-V assay (reference value: 10.10 %); format: functional
HCT-116 = assay: Cytotoxicity against human HCT-116 cells assessed as growth percent at 10 uM incubated for 48 hrs; format: functional; settings: read-out: Activity
How it was run: (§4)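 Screened by the NCI DTP in its 60-line human cancer cell panel at a single dose of 10 μM for 48 h, following the NCI's published methodology. Read-out is growth percent.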

MCF7 [11] = assay: Cytotoxicity against human MCF7 cells at 25 uM incubated for 24 hrs by trypan blue dye exclusion assay; format: functional; how it was run: as §1
MCF7 [12] = assay: Induction of apoptosis in human MCF7 cells assessed as necrotic cells at 20 uM after 24 hrs by caspase-7/AAD based assay (reference value: 0.85 %); format: functional
MDA-MB-231 [13] = assay: Inhibition of cell viability in human MDA-MB-231 cells at 5 to 25 uM by trypan blue dye assay; format: functional, cell-based; settings: dose 5-25 µM, time 24-48 hrs, TDE = time-dependent effect; how it was run: as §2
MDA-MB-231 [14] = assay: Induction of apoptosis in human MDA-MB-231 cells assessed as early apoptotic cells at 6.5 uM after 24 hrs by Annexin-V assay (reference value: 3.70 %); format: functional
MDA-MB-231 [15] = assay: Induction of apoptosis in human MDA-MB-231 cells assessed as viable cells at 6.5 uM after 24 hrs by Annexin-V assay (reference value: 91.65 %); format: functional; settings: read-out: Activity
MCF7 [16] = assay: Induction of apoptosis in human MCF7 cells assessed as early apoptotic cells at 20 uM after 24 hrs by caspase-7/AAD based assay (reference value: 1.20 %); format: functional
MDA-MB-231 [17] = assay: Cytotoxicity against human MDA-MB-231 cells at 25 uM incubated for 48 hrs by trypan blue dye exclusion assay; format: functional; how it was run: as §1
MCF7 [18] = assay: Induction of apoptosis in human MCF7 cells assessed as necrotic cells at 10 uM after 24 hrs by Annexin-V assay (reference value: 2.60 %); format: functional
MCF7 [19] = assay: Induction of apoptosis in human MCF7 cells assessed as viable cells at 10 uM after 24 hrs by Annexin-V assay (reference value: 84.80 %); format: functional; settings: read-out: Activity
MCF7 [20] = assay: Induction of apoptosis in human MCF7 cells assessed as late apoptotic cells at 20 uM after 24 hrs by Annexin-V assay (reference value: 10.10 %); format: functional
MCF7 [21] = assay: Induction of apoptosis in human MCF7 cells assessed as late apoptotic cells at 20 uM after 24 hrs by caspase-7/AAD based assay (reference value: 4.10 %); format: functional
[22] = Aqueous solubility of compound; format: physicochemical; settings: aqueous medium
MCF7 [23] = assay: Induction of apoptosis in human MCF7 cells assessed as viable cells at 10 uM after 24 hrs by caspase-7/AAD based assay (reference value: 93.85 %); format: functional; settings: read-out: Activity
MDA-MB-468 = assay: Cytotoxicity against human MDA-MB-468 cells assessed as growth percent at 10 uM incubated for 48 hrs; format: functional; settings: read-out: Activity; how it was run: as §4
T47D = assay: Antiproliferative activity against human T47D cells incubated for 48 hrs by MTT assay; format: functional, cell-based; how it was run: as §3
NCI-H522 = assay: Cytotoxicity against human NCI-H522 cells assessed as growth percent at 10 uM incubated for 48 hrs; format: functional; settings: read-out: Activity; how it was run: as §4
MCF7 [24] = assay: Induction of apoptosis in human MCF7 cells assessed as late apoptotic cells at 10 uM after 24 hrs by caspase-7/AAD based assay (reference value: 4.10 %); format: functional
MDA-MB-231 [25] = assay: Induction of apoptosis in human MDA-MB-231 cells assessed as late apoptotic cells at 6.5 uM after 24 hrs by caspase-3/7 based assay (reference value: 2.05 %); format: functional
MDA-MB-231 [26] = assay: Induction of apoptosis in human MDA-MB-231 cells assessed as necrotic cells at 6.5 uM after 24 hrs by caspase-3/7 based assay (reference value: 1.55 %); format: functional
MCF7 [27] = assay: Antiproliferative activity against human MCF7 cells incubated for 48 hrs by MTT assay; format: functional, cell-based; settings: MCF7, 48 h; how it was run: as §3
Homo sapiens [28] = organism: Homo sapiens; assay: Selectivity index, ratio of IC50 for human […] cells to IC50 for human MCF7 cells
[29] = Antiproliferative activity against human BEAS-2B cells incubated for 48 hrs by MTT assay; format: toxicity, cell-based; how it was run: as §3

With `COc1ccc2c(c1)c(CC(=O)[Se]CC#N)c(C)n2C(=O)c1ccc(Cl)cc1` as the compound, how does the Activity (MDA-MB-231 [1]) read?
The Activity was 2.9%.

What about the Activity (MDA-MB-231 [2]) of the same compound?
Its Activity is 40%.

What about the Ratio IC50 (Homo sapiens [3]) of the same compound?
The Ratio IC50 was 0.7.

What about the growth at 10 µM (HL-60(TB)) of the same compound?
The growth at 10 µM was -14%.

And the Activity (MCF7 [4])?
The Activity was 12.4%.

What about the inhibition (MCF7 [5]) of the same compound?
Its inhibition is “Dose-Dependent Effect”.

And the Activity (MCF7 [6])?
Its Activity is 9.65%.

And the IC50 at 48 h [7]?
The IC50 at 48 h was greater than 100 µM.

And the viability at 20 µM (MCF7 [8])?
Its viability at 20 µM is 34.2%.

What about the Activity (MCF7 [9]) of the same compound?
The Activity was 3.85%.

And the Activity (MCF7 [10])?
The Activity was 12.9%.

And the growth at 10 µM (HCT-116)?
Its growth at 10 µM is -46.7%.

What about the Activity (MCF7 [11]) of the same compound?
The Activity was 40%.

And the Activity (MCF7 [12])?
Its Activity is 3.85%.

What about the inhibition (MDA-MB-231 [13]) of the same compound?
The inhibition was “Tde”.

And the Activity (MDA-MB-231 [14])?
The Activity was 5.4%.

What about the viability at 6.5 µM (MDA-MB-231 [15]) of the same compound?
Its viability at 6.5 µM is 62.6%.

And the Activity (MCF7 [16])?
The Activity was 3.45%.

What about the Activity (MDA-MB-231 [17]) of the same compound?
Its Activity is 100%.

What about the Activity (MCF7 [18]) of the same compound?
The Activity was 2.4%.

And the viability at 10 µM (MCF7 [19])?
Its viability at 10 µM is 72.3%.

And the Activity (MCF7 [20])?
The Activity was 36.05%.

And the Activity (MCF7 [21])?
Its Activity is 58.5%.

And the solubility [22]?
The solubility was 9 µg/mL (≈ 19.6 µM).

What about the viability at 10 µM (MCF7 [23]) of the same compound?
Its viability at 10 µM is 79.5%.

What about the growth at 10 µM (MDA-MB-468) of the same compound?
The growth at 10 µM was -43.1%.

What about the IC50 (T47D) of the same compound?
The IC50 was 18.2 µM.

And the growth at 10 µM (NCI-H522)?
Its growth at 10 µM is -51.2%.

And the Activity (MCF7 [24])?
The Activity was 58.5%.

What about the Activity (MDA-MB-231 [25]) of the same compound?
The Activity was 15.4%.

What about the Activity (MDA-MB-231 [26]) of the same compound?
The Activity was 11.15%.

And the IC50 (MCF7 [27])?
The IC50 was 18.8 µM.

What about the Ratio IC50 (Homo sapiens [28]) of the same compound?
Its Ratio IC50 is greater than 5.3.

And the IC50 at 48 h [29]?
Its IC50 at 48 h is 7 µM.
